GalR3 antag: human GalR3 antagonism. HEK293 GalR3-CNG cAMP membrane potential fluorescence; galR3 body fused to GalR1 C-terminus. inhibition, % at 3 µM. 0.44% of 360,000 active. AID 651719;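 active = inhibition above the screen-wide average plus 3 SD, cut at about 13% in these data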;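 note: forskolin and galanin both at EC90 stimulate the cells; cAMP rise reported by CNG channel membrane potential dye signal; 0% = forskolin plus galanin with DMSO and 100% = forskolin alone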
Target sequence (O60755 1-299 limits assumed): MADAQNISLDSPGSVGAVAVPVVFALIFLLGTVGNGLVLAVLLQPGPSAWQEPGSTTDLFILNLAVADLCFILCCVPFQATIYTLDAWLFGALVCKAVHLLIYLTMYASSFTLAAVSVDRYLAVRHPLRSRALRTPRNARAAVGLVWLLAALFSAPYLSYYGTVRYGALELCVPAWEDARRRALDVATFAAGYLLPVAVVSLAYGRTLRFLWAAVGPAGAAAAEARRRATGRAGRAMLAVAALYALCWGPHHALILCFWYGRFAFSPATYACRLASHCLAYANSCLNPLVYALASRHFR
OX1R antag-1: blocks the human orexin 1 receptor | O43613 | OX1R-expressing cells, FRET antagonist read-out | inhibition, % at 6.6 µM | 1.8% of 330,000 active; in the data active = inhibition mostly above about 38%, no sharp cut-off; inactive = mostly below about 40%;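 note: 0% = agonist challenge alone and 100% = reference antagonist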
OX1R antag-2: blocks the human orexin 1 receptor. inhibition, % at 5 µM. O43613. AID 434989. CHO/OX1R cells, Fluo-8 calcium fluorescence, orexin A. 0.43% of 330,000 active;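 active = inhibition above its plate's threshold, mean inhibition of all tested compounds on the plate plus 3 SD, cut at about 37% in these data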;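 note: 0% = orexin A challenge wells and 100% = SB-334867-A antagonist wells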
GPR7 antag: blocks human GPR7 receptor signaling; 1.1% of 290,000 active; GPR7-expressing cells, fluorescence antagonist assay; P48145; inhibition, % at 4.4 µM; in the data active = inhibition above about 16%, passing the limit was not always enough;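 note: cells stimulated with the agonist NPW; 0% = agonist with vehicle and 100% = vehicle without agonist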
Target sequence (P48145 whole entry, looked up): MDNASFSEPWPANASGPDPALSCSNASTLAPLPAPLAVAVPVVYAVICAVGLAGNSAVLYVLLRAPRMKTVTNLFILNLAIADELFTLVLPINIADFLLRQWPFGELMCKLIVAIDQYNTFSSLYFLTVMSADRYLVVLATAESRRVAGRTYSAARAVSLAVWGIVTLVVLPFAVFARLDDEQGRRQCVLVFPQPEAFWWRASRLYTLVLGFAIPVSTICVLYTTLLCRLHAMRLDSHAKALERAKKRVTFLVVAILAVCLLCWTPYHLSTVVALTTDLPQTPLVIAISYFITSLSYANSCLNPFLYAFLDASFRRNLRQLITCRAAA
CHO parental Ca: counter-screen: ATP calcium response change in parental CHO cells. 0.63% of 330,000 active. AID 463079. parental CHO-K1, ATP-induced calcium, Fluo-8 fluorescence. inhibition, % at 5.6 µM;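 active = inhibition above that plate's mean sample inhibition plus 3 SD, cut at about 26% in these data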;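 note: 0% = ATP-challenged DMSO wells and 100% = DMSO wells without ATP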
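material = parental CHO cells | also added = ATP as calcium-mobilizing challenge | dosing = single point at 5.6 µM | detection = intracellular calcium via Fluo-8 no-wash fluorescent dye | read-out = % inhibition | benchmarks = low control ATP plus DMSO, high control DMSO only | repeats = one well per compound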
GPR7 antag cf: human GPR7 antagonism, confirmation assay; shares compounds with GPR7 antag; GPR7-expressing cells, calcium fluorescence antagonist mode; inhibition, % at 4.4 µM; 52% of 2,400 active; AID 1952; in the data active = inhibition above about 24%;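 note: stimulated with the GPR7 agonist NPW; 0% = agonist plus vehicle and 100% = vehicle alone without agonist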
MCHR1 antagonist: counter-screen for GPR7 antagonists: antagonists of human MCHR1 | shares compounds with GPR7 antag | MCHR1-expressing cells, fluorescence antagonist assay | inhibition, % at 4.4 µM | 62% of 2,400 active | AID 2148; in the data active = inhibition above about 22%;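 note: 0% = vehicle with agonist and 100% = vehicle without agonist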
Starred values were filed as active, the others as inactive; · = not tested or not shown. Only some compounds are listed: those with a hit (about 3.1% of all), similar ones and a draw of the others.

SMILES | GalR3 antag | OX1R antag-1 | OX1R antag-2 | GPR7 antag | CHO parental Ca | GPR7 antag cf | MCHR1 antagonist
CC(=O)N[C@@H](Cc1c[nH]c2ccccc12)C(=O)OCC(=O)Nc1ccc2c(c1)OCO2 | -6 | · | · | · | · | · | ·
CCC(C)(C)NC(=O)Cc1ccc(F)cc1 | -4 | 40 | -13 | -11 | -13 | · | ·
COc1ccc(OC)c2[nH]c(=O)c(CCNC(=O)c3ccc4c(c3)OCO4)cc12 | -2 | 42 | -23 | -9 | -21 | · | ·
Cc1ccc2c(c1)c1c(n2CC(O)CNC2CCCCC2)CCCC1 (centres undefined) | -6 | 13 | -4 | 32* | 19 | 56* | 54*
O=C(COC(=O)c1ccc(Cl)c([N+](=O)[O-])c1)NC1CCCC1 | -12 | 17 | -10 | -5 | -8 | · | ·
Cc1ccc2sc(N(CCCN(C)C)C(=O)c3ccc(Br)s3)nc2c1C | -9 | 21 | -20 | 41* | 2 | 51* | 56*
COc1c(Br)cc(Br)cc1/C=N/n1c(C)nnc1C | -6 | 13 | -17 | 27* | -10 | 0 | 10
O=[N+]([O-])c1cc(-c2ccccc2)cc([N+](=O)[O-])c1O | -4 | · | · | · | · | · | ·
CC(C)C(=O)Nc1ccc2c(c1)Cc1cc(NC(=O)C(C)C)ccc1-2 | -8 | 19 | -12 | -9 | -2 | · | ·
CC(=O)n1cc(N(C(=O)CCl)c2ccccc2)c2ccccc21 | -6 | 5 | -9 | -7 | -6 | · | ·
OCCCCNCc1ccc(OCc2ccc(Cl)cc2Cl)cc1 | -9 | 8 | 20 | 39* | 13 | 66* | 59*
O=C1C2CC=CCC2C(=O)N1c1ccc(NCCc2ccc(O)cc2)c([N+](=O)[O-])c1 (centres undefined) | -6 | 22 | 4 | 31* | 17 | 28* | 55*
COc1ccc(C(=O)Nc2nnc(S(=O)(=O)N(C)Cc3ccccc3)s2)cc1 | -5 | 16 | -6 | 41* | -1 | 22 | 31*
CCC(C)c1ccc(OCC(=O)Nc2ccc3c(c2)C(=O)NC3=O)cc1 (centres undefined) | -5 | 30 | -4 | 30* | 12 | 40* | 67*
O=C(O)CSc1nnc2c(n1)[nH]c1ccccc12 | -3 | 28 | 1 | -8 | 3 | · | ·
CCc1nnc(NC(=O)c2ccc(COc3ccccc3C)o2)s1 | -2 | 7 | -4 | -2 | -8 | · | ·
S=C(NCc1ccco1)N1CCN(c2ccccn2)CC1 | 2 | 6 | -12 | 0 | 4 | · | ·
COc1cc(CC(=O)Nc2sccc2C(N)=O)cc(OC)c1OC | -1 | 35 | 5 | -11 | -24 | · | ·
COc1ccc(Cn2nc(C(=O)O)c3ccccc3c2=O)cc1F | 0 | 12 | -25 | -10 | -25 | · | ·
COc1ccccc1C(=O)Nc1c(C(=O)N(CCN(C)C)Cc2ccco2)oc2ccccc12 | -6 | 17 | 0 | 29* | -6 | 48* | 62*
O=C(NCCc1ccccc1C(F)(F)F)C1CCC(=O)N(C2CC2)C1 (centres undefined) | 0 | 19 | -15 | -4 | -6 | · | ·
Cc1cc2cc(CNC(=S)Nc3ccc(OC(F)F)cc3)ccc2n1C | 6 | 16 | -2 | 50* | 4 | -12 | 51*
C=CCn1c(SCc2c(C)noc2C)nc2ccccc2c1=O | -7 | 11 | -40 | 26* | -13 | 23 | 24*
CC(NCc1cc(Br)ccc1OCC(N)=O)C12CC3CC(CC(C3)C1)C2 (centres undefined) | -10 | 3 | -49 | 27* | -27 | 28* | 35*
C/C(=N\NC(=O)c1ccc(-c2ccccc2)cc1)C1C(=O)c2ccccc2C1=O | -5 | 64 | -9 | 1 | 8 | · | ·
SMILES | GalR3 antag | OX1R antag-1 | OX1R antag-2 | GPR7 antag | CHO parental Ca | GPR7 antag cf | MCHR1 antagonist
CCCC(=O)Nc1sc(-c2ccccc2)c(-c2ccccc2)c1C(=O)O | -3 | 9 | -5 | · | -7 | · | ·
CCOC(=O)C(C)Sc1ncnc2c1nnn2-c1ccc(F)cc1 (centres undefined) | 0 | 9 | -21 | 44* | -6 | 38* | 44*
Cc1nonc1CN(C)C(=O)c1cc(COc2ccc(F)cc2Cl)on1 | -4 | 17 | -17 | 30* | 9 | 24 | 26*
Cc1ccc(C(=O)N/N=C\c2ccc([N+](=O)[O-])o2)cn1 | 0 | 70* | -6 | 26* | -15 | -18 | -9
CCc1ccc2[nH]c(=O)c(C(c3nnnn3Cc3ccc(OC)cc3)N3CCOCC3)cc2c1 (centres undefined) | -5 | 10 | -20 | 29* | -22 | 5 | 14
Cc1ccc(Cl)cc1N1CCN(CC(=O)Nc2ccc(CN3CCCCC3)cc2)CC1 | 4 | 14 | -5 | 24* | -11 | 28* | 56*
N#CC1=C(N)Oc2cc(N)ccc2C1c1ccc(F)cc1F (centres undefined) | -10 | 22 | 11 | 34* | 1 | 9 | 21
CCN1CCN(c2nc(SC)nc3sc4c(c23)CC(C)(C)OC4)CC1 | 3 | · | · | 4 | · | · | ·
O=c1[nH][nH]c(=S)n1C1CCCCC1 | · | 7 | -3 | -3 | -8 | · | ·
O=S(=O)(NCCc1ccccc1)c1cccc2nsnc12 | -2 | 24 | -5 | -9 | -13 | · | ·
COc1ccccc1-c1c(-c2ccc(OCC(=O)NN)cc2O)n[nH]c1C(F)(F)F | -1 | -1 | -14 | -6 | -24 | · | ·
O=C(c1ccc(Cl)cc1)C(CN1CCCCC1)c1ccccc1 (centres undefined) | -4 | -4 | -7 | 55* | -10 | 65* | 82*
O=C(OCCN1C(=O)c2cccc3c(N4CCOCC4)ccc(c23)C1=O)c1ccc(Cl)cc1Cl | 0 | 10 | 5 | 16 | 22 | · | ·
CN(C)CCNc1nc2sc3c(c2c(=O)n1Cc1ccccc1)CCCCC3 | -10 | · | · | 40* | · | 35* | 58*
CC(C)(C)c1cc2nc3c(c(=O)n2[nH]1)CN(Cc1ccccc1)C3=O | -6 | 4 | -8 | -18 | -11 | · | ·
C=CCn1c(SCc2c(C)noc2C)nc2cc(C(=O)O)ccc2c1=O | -8 | 20 | -7 | 14 | -1 | · | ·
O=C1C2C3C=CC(C3)C2C(=O)N1c1ccc(-c2nc3ccccc3o2)cc1 (centres undefined) | 0 | 22 | -13 | 40* | -3 | 12 | 1
CC1=C(C(=O)Nc2cc(C(=O)N(C)Cc3ccccc3)ccc2C)SCCO1 | -8 | 4 | -41 | 15 | -25 | · | ·
COC(=O)C1=C(C)N(Cc2ccccc2)C(=NCc2cccc(C(F)(F)F)c2)N[C@H]1c1cccc(F)c1 | -9 | 35 | 2 | 38* | 15 | 70* | 71*
